Tested on: U2OS
Assay: Multiplex assay against U2OS
Format: toxicity, cell-based
Settings: human
Summary of the method: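 Cells stained live at seeding with Hoechst33342, BioTracker Green Microtubule Cytoskeleton Dye, MitoTracker Red and Annexin V Alexa Fluor 680 were imaged on a CQ1 microscope at 37°C and 5% CO2 after compound addition. Their classification by CellPathfinder machine-learning gating ran from Hoechst high-intensity objects versus normal cells, to healthy, pyknosed or fragmented nuclei among normal cells, to mitotic or apoptotic among pyknosed cells. Tubulin, mitochondrial-mass and membrane-permeability phenotypes are per cents of healthy-nucleus cells.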

[1] = 12 h, 1 µM, compound concentration 1 uM, replicate 1
[2] = 12 h, 1 µM, compound concentration 1 uM, replicate 2
[3] = 12 h, 10 µM, compound concentration 10 uM, replicate 1
[4] = 12 h, 10 µM, compound concentration 10 uM, replicate 2
[5] = 24 h, 1 µM, compound concentration 1 uM, replicate 1
[6] = 24 h, 1 µM, compound concentration 1 uM, replicate 2
[7] = 24 h, 10 µM, compound concentration 10 uM, replicate 1
[8] = 24 h, 10 µM, compound concentration 10 uM, replicate 2
[9] = 48 h, 1 µM, compound concentration 1 uM, replicate 1
[10] = 48 h, 1 µM, compound concentration 1 uM, replicate 2
[11] = 48 h, 10 µM, compound concentration 10 uM, replicate 1
[12] = 48 h, 10 µM, compound concentration 10 uM, replicate 2

COc1cc(NC(=O)CCN2CCC(OC(=O)Nc3ccccc3-c3ccccc3)CC2)c(Cl)cc1CNC[C@H](O)c1ccc(O)c2[nH]c(=O)ccc12 [BATEFENTEROL]
Population Apoptotic (%) [1]: 68% | Population Fragmented Nuclei (%) [1]: 29% | Population Healthy Nuclei (%) [1]: 49% | Population Hoechst High Intensity Objects (%) [1]: 4% | Population Membrane Permeable-Phenotype (%) [1]: 5% | Population Mitochondria Different-Phenotype (%) [1]: 5% | Population Mitotic Cells (%) [1]: 31% | Population Normal (%) [1]: 95% | Population Pyknosed Nuclei (%) [1]: 21% | Population Tubulin-Different-Phenotype (%) [1]: 4% | Total Cell Count [1]: 159 | Population Apoptotic (%) [2]: 85% | Population Fragmented Nuclei (%) [2]: 14% | Population Healthy Nuclei (%) [2]: 78% | Population Hoechst High Intensity Objects (%) [2]: 1% | Population Membrane Permeable-Phenotype (%) [2]: 9% | Population Mitochondria Different-Phenotype (%) [2]: 6% | Population Mitotic Cells (%) [2]: 14% | Population Normal (%) [2]: 98% | Population Pyknosed Nuclei (%) [2]: 7% | Population Tubulin-Different-Phenotype (%) [2]: 7% | Total Cell Count [2]: 98 | Population Apoptotic (%) [3]: 72% | Population Fragmented Nuclei (%) [3]: 37% | Population Healthy Nuclei (%) [3]: 44% | Population Hoechst High Intensity Objects (%) [3]: 6% | Population Membrane Permeable-Phenotype (%) [3]: 60% | Population Mitochondria Different-Phenotype (%) [3]: 67% | Population Mitotic Cells (%) [3]: 27% | Population Normal (%) [3]: 93% | Population Pyknosed Nuclei (%) [3]: 18% | Population Tubulin-Different-Phenotype (%) [3]: 75% | Total Cell Count [3]: 196 | Population Apoptotic (%) [4]: 88% | Population Fragmented Nuclei (%) [4]: 18% | Population Healthy Nuclei (%) [4]: 59% | Population Hoechst High Intensity Objects (%) [4]: 7% | Population Membrane Permeable-Phenotype (%) [4]: 57% | Population Mitochondria Different-Phenotype (%) [4]: 95% | Population Mitotic Cells (%) [4]: 11% | Population Normal (%) [4]: 92% | Population Pyknosed Nuclei (%) [4]: 22% | Population Tubulin-Different-Phenotype (%) [4]: 97% | Total Cell Count [4]: 82 | Population Apoptotic (%) [5]: 74% | Population Fragmented Nuclei (%) [5]: 27% | Population Healthy Nuclei (%) [5]: 55% | Population Hoechst High Intensity Objects (%) [5]: 2% | Population Membrane Permeable-Phenotype (%) [5]: 9% | Population Mitochondria Different-Phenotype (%) [5]: 9% | Population Mitotic Cells (%) [5]: 25% | Population Normal (%) [5]: 97% | Population Pyknosed Nuclei (%) [5]: 17% | Population Tubulin-Different-Phenotype (%) [5]: 5% | Total Cell Count [5]: 182 | Population Apoptotic (%) [6]: 100% | Population Fragmented Nuclei (%) [6]: 12% | Population Healthy Nuclei (%) [6]: 75% | Population Hoechst High Intensity Objects (%) [6]: 1% | Population Membrane Permeable-Phenotype (%) [6]: 5% | Population Mitochondria Different-Phenotype (%) [6]: 6% | Population Mitotic Cells (%) [6]: 0% | Population Normal (%) [6]: 98% | Population Pyknosed Nuclei (%) [6]: 11% | Population Tubulin-Different-Phenotype (%) [6]: 2% | Total Cell Count [6]: 103 | Population Apoptotic (%) [7]: 79% | Population Fragmented Nuclei (%) [7]: 38% | Population Healthy Nuclei (%) [7]: 38% | Population Hoechst High Intensity Objects (%) [7]: 4% | Population Membrane Permeable-Phenotype (%) [7]: 32% | Population Mitochondria Different-Phenotype (%) [7]: 59% | Population Mitotic Cells (%) [7]: 20% | Population Normal (%) [7]: 95% | Population Pyknosed Nuclei (%) [7]: 22% | Population Tubulin-Different-Phenotype (%) [7]: 44% | Total Cell Count [7]: 199 | Population Apoptotic (%) [8]: 73% | Population Fragmented Nuclei (%) [8]: 29% | Population Healthy Nuclei (%) [8]: 42% | Population Hoechst High Intensity Objects (%) [8]: 9% | Population Membrane Permeable-Phenotype (%) [8]: 52% | Population Mitochondria Different-Phenotype (%) [8]: 91% | Population Mitotic Cells (%) [8]: 26% | Population Normal (%) [8]: 90% | Population Pyknosed Nuclei (%) [8]: 27% | Population Tubulin-Different-Phenotype (%) [8]: 91% | Total Cell Count [8]: 93 | Population Apoptotic (%) [9]: 82% | Population Fragmented Nuclei (%) [9]: 26% | Population Healthy Nuclei (%) [9]: 54% | Population Hoechst High Intensity Objects (%) [9]: 3% | Population Membrane Permeable-Phenotype (%) [9]: 3% | Population Mitochondria Different-Phenotype (%) [9]: 5% | Population Mitotic Cells (%) [9]: 17% | Population Normal (%) [9]: 96% | Population Pyknosed Nuclei (%) [9]: 19% | Population Tubulin-Different-Phenotype (%) [9]: 3% | Total Cell Count [9]: 242 | Population Apoptotic (%) [10]: 85% | Population Fragmented Nuclei (%) [10]: 17% | Population Healthy Nuclei (%) [10]: 64% | Population Hoechst High Intensity Objects (%) [10]: 4% | Population Mitochondria Different-Phenotype (%) [10]: 1% | Population Mitotic Cells (%) [10]: 14% | Population Normal (%) [10]: 95% | Population Pyknosed Nuclei (%) [10]: 17% | Population Tubulin-Different-Phenotype (%) [10]: 1% | Total Cell Count [10]: 123 | Population Apoptotic (%) [11]: 92% | Population Fragmented Nuclei (%) [11]: 41% | Population Healthy Nuclei (%) [11]: 39% | Population Hoechst High Intensity Objects (%) [11]: 6% | Population Membrane Permeable-Phenotype (%) [11]: 31% | Population Mitochondria Different-Phenotype (%) [11]: 43% | Population Mitotic Cells (%) [11]: 7% | Population Normal (%) [11]: 93% | Population Pyknosed Nuclei (%) [11]: 18% | Population Tubulin-Different-Phenotype (%) [11]: 23% | Total Cell Count [11]: 221 | Population Apoptotic (%) [12]: 94% | Population Fragmented Nuclei (%) [12]: 29% | Population Healthy Nuclei (%) [12]: 32% | Population Hoechst High Intensity Objects (%) [12]: 10% | Population Membrane Permeable-Phenotype (%) [12]: 38% | Population Mitochondria Different-Phenotype (%) [12]: 70% | Population Mitotic Cells (%) [12]: 5% | Population Normal (%) [12]: 89% | Population Pyknosed Nuclei (%) [12]: 37% | Population Tubulin-Different-Phenotype (%) [12]: 48% | Total Cell Count [12]: 105

— ChEMBL document CHEMBL5058577, “EUbOPEN Chemogenomics Library 2 (Multiplex)” (2022)
